From ChEMBL document CHEMBL4765447, “Design, synthesis and biological evaluation of diamino substituted cyclobut-3-ene-1,2-dione derivatives for the treatment of drug-resistant tuberculosis” (Eur J Med Chem, 2020)
pIC50: −log10 of the molar value. Converted amounts (≈) assume the structure as drawn.

Experiments:
[1] = system: Mycobacterium tuberculosis H37Rv; assay: Inhibition of ATP synthase in Mycobacterium tuberculosis H37Rv assessed as reduction in bacterial growth incubated for 7 days by microplate alamar blue assay; conditions: time 7.0 day
Procedure, shortened: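 Microplate alamar blue assay. Strains grown to late log phase in 7H9 broth with 0.2% glycerol, 0.05% Tween 80 and 10% ADC, then washed, filtered (8 µm) and frozen. Twofold compound dilutions with 2×10^5 CFU per well at 37 °C. On day 7, Tween 80 and alamar blue added; after 16–24 h, fluorescence read at 530/590 nm. MIC is the lowest concentration giving ≥90% fluorescence reduction versus bacterium-only controls.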

Vero = assay: Cytotoxicity against African green monkey Vero cells assessed as reduction in cell viability measured after 48 hrs by MTT assay; assay type: cell-based; conditions: Chlorocebus sabaeus
Procedure, shortened: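 Vero cells grown in RPMI1640 with 10% FBS at 37 °C, 5% CO2, seeded at 4×10^5 cells/mL. Threefold dilutions from 64 to 0.26 µg/mL final, incubated 48 h at 37 °C. Monolayers washed with HBSS, then MTT added for 4 h. Absorbance read at 492 nm.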

[2] = Half life in CD-1 mouse hepatocytes at 1 uM measured after 30 mins by LC-MS/MS analysis; assay type: ADME, cell-based, Hepatocyte
Procedure, shortened: (§1)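 Pooled male CD-1 mouse or pooled human hepatocytes, pre-incubated 20 min at 37 °C in CO2. Compound at 1 µM final with 1 million cells/mL. Samples taken at 0 and 30 min, quenched and centrifuged 15 min at 4 °C. Parent compound remaining measured by LC-MS/MS.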

[3] = Half life in human hepatocytes at 1 uM measured after 30 mins by LC-MS/MS analysis; assay type: ADME, cell-based, Hepatocyte; procedure, shortened: as §1
[4] = Intrinsic clearance in CD-1 mouse hepatocytes at 1 uM measured after 30 mins by LC-MS/MS analysis; assay type: ADME, cell-based, Hepatocyte; conditions: 0.5 h; procedure, shortened: as §1
[5] = Intrinsic clearance in human hepatocytes at 1 uM measured after 30 mins by LC-MS/MS analysis; assay type: ADME, cell-based, Hepatocyte; conditions: 0.5 h; procedure, shortened: as §1
[6] = biological target: Voltage-gated inwardly rectifying potassium channel KCNH2 (Homo sapiens, UniProt Q12809); assay: Inhibition of human ERG stably expressed in HEK293 cells by whole-cell manual patch clamp method; assay type: cell-based
Chain of Voltage-gated inwardly rectifying potassium channel KCNH2 (Q12809 whole entry): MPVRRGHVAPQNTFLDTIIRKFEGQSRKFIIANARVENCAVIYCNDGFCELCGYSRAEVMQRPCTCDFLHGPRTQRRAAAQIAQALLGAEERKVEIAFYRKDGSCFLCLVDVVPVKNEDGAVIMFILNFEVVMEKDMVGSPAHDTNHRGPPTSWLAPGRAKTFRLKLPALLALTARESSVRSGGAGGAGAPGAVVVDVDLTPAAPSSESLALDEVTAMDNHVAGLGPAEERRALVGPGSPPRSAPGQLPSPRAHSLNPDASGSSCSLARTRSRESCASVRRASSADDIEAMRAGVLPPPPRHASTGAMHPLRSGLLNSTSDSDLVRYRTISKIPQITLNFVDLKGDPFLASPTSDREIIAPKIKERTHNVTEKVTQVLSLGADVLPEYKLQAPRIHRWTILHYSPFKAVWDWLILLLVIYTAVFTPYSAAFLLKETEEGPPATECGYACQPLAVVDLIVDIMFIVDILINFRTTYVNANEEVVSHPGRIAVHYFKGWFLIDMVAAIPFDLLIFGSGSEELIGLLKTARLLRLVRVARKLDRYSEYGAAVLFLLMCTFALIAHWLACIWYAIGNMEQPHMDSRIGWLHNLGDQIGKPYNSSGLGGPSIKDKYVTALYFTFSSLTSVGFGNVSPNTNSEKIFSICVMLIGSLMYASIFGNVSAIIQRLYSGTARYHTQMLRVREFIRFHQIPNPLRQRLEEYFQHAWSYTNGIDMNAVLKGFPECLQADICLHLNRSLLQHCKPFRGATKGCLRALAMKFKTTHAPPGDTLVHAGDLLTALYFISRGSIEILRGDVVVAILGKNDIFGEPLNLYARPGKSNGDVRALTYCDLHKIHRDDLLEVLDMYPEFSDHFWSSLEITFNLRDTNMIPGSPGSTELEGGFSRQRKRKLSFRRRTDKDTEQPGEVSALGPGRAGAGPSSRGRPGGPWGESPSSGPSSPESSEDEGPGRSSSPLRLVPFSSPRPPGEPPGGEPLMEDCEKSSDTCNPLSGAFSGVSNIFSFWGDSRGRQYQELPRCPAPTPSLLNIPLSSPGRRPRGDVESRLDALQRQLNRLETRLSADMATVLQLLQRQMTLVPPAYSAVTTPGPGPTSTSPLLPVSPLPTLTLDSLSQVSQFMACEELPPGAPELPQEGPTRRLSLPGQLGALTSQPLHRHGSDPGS

[7] = Cmax in Balb/c mouse at 50 mg/kg, po by LC-MS analysis; assay type: ADME, organism-based; parameters: route oral, dose 50 mg/kg; conditions: in vivo
Procedure, shortened: (§2)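 Male Balb/c mice (26–27 g), three per route. Single dose of 50 mg/kg p.o. in 0.5% carboxymethyl cellulose (5 mg/mL), or 5 mg/kg i.v. in 10% DMSO/50% PEG400/40% water (1 mg/mL). Blood taken at 5, 15, 30 min, 1, 2, 4, 7 and 24 h. Plasma extracted with acetonitrile (terfenadine internal standard) and quantified by LC-MS/MS in positive ESI. Non-compartmental analysis. F = dose-corrected AUC p.o./i.v.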

[8] = Tmax in Balb/c mouse at 50 mg/kg, po by LC-MS analysis; assay type: ADME, organism-based; conditions: in vivo; procedure, shortened: as §2
[9] = Elimination half life in Balb/c mouse at 50 mg/kg, po by LC-MS analysis; assay type: ADME, organism-based; conditions: in vivo, read-out: beta t1/2 (converted); procedure, shortened: as §2
[10] = AUC (0 to t) in Balb/c mouse at 50 mg/kg, po by LC-MS analysis; assay type: ADME, organism-based; parameters: dose 50 mg/kg; conditions: in vivo; procedure, shortened: as §2
[11] = AUC (0 to infinity) in Balb/c mouse at 50 mg/kg, po by LC-MS analysis; assay type: ADME, organism-based; parameters: route oral, time infinity, dose 50 mg/kg; conditions: in vivo; procedure, shortened: as §2
[12] = MRT (0 to infinity) in Balb/c mouse at 50 mg/kg, po by LC-MS analysis; assay type: ADME, organism-based; conditions: in vivo; procedure, shortened: as §2
[13] = Oral bioavailability in Balb/c mouse at 50 mg/kg by LC-MS analysis; assay type: ADME, organism-based; conditions: in vivo; procedure, shortened: as §2
[14] = Elimination half life in Balb/c mouse at 5 mg/kg, iv by LC-MS analysis; assay type: ADME, organism-based; conditions: in vivo, read-out: beta t1/2 (converted); procedure, shortened: as §2
[15] = AUC (0 to t) in Balb/c mouse at 5 mg/kg, iv by LC-MS analysis; assay type: ADME, organism-based; parameters: dose 5 mg/kg; conditions: in vivo; procedure, shortened: as §2
[16] = AUC (0 to infinity) in Balb/c mouse at 5 mg/kg, iv by LC-MS analysis; assay type: ADME, organism-based; parameters: time infinity, route intravenous, dose 5 mg/kg; conditions: in vivo; procedure, shortened: as §2
[17] = MRT (0 to infinity) in Balb/c mouse at 5 mg/kg, iv by LC-MS analysis; assay type: ADME, organism-based; conditions: in vivo; procedure, shortened: as §2
[18] = Clearance in Balb/c mouse at 5 mg/kg, iv by LC-MS analysis; assay type: ADME, organism-based; conditions: in vivo; procedure, shortened: as §2

Row | Compound | MIC=>90 [1] [µg/mL] | IC50 (Vero) [µg/mL] | also measured
1 | O=c1c(NCc2ccccn2)c(Nc2ccc(N3CCSCC3)cc2)c1=O | 1.54 (≈ 4.06 µM) | > 64 | half-life at 1 µM [2]: 12.6 min; half-life at 1 µM [3]: 12.1 min; intrinsic clearance [4]: 55.1 µL/min; intrinsic clearance [5]: 57.2 µL/min; pIC50 [6]: < 4.52
2 | O=C1NC(=O)C(c2ccc(N3CCOCC3)cc2)=C1NCc1cccnc1 | > 32 | – | –
3 | O=c1c(NCc2ccccn2)c(Nc2ccc3c(c2)OCCCO3)c1=O | 2.22 (≈ 6.32 µM) | > 64 | –
4 | O=c1c(NCc2ccccn2)c(Nc2ccc3c(c2)OCO3)c1=O | 0.452 (≈ 1.4 µM) | > 64 | half-life at 1 µM [2]: 17 min; half-life at 1 µM [3]: > 93.2 min; intrinsic clearance [4]: 40.8 µL/min; intrinsic clearance [5]: < 7.4 µL/min; pIC50 [6]: < 4.52; Cmax [7]: 1330 ng/mL; Tmax [8]: 49.8 min; half-life [9]: 30.6 min; AUC(0-t) [10]: 2200 ng·h/mL; AUC(0-inf) [11]: 2200 ng·h/mL; MRT inf [12]: 81.6 min; bioavailability [13]: 13.1%; half-life [14]: 19.8 min; AUC(0-t) [15]: 1670 ng·h/mL; AUC(0-inf) [16]: 1670 ng·h/mL; MRT inf [17]: 16.8 min; clearance [18]: 51.4 mL/min/kg
5 | O=c1c(NCc2ccccn2)c(Nc2ccc3ncsc3c2)c1=O | 1.91 (≈ 5.68 µM) | > 64 | –
6 | COc1cccc(Nc2c(NCc3ccccn3)c(=O)c2=O)c1 | 6.02 (≈ 19.5 µM) | – | –
7 | O=c1c(NCc2ccccn2)c(Nc2ccc(N3CCCOCC3)cc2)c1=O | 6.65 (≈ 17.6 µM) | – | –
8 | COc1ccccc1Nc1c(NCc2ccccn2)c(=O)c1=O | > 32 | – | –
9 | O=c1c(NCc2ccccn2)c(Nc2ccc3scnc3c2)c1=O | 0.963 (≈ 2.86 µM) | > 64 | pIC50 [6]: < 5.00
10 | O=C1COCCN1c1ccc(Nc2c(NCc3ccccn3)c(=O)c2=O)cc1 | 7.75 (≈ 20.5 µM) | – | –
11 | O=C1OCC(c2ccc(N3CCOCC3)cc2)=C1NCc1ccccn1 | > 32 | – | –
12 | Cc1cc(Nc2c(NCc3ccccn3)c(=O)c2=O)ccc1N1CCOCC1 | 2.45 (≈ 6.48 µM) | > 64 | –
13 | COc1ccc(Nc2c(NCc3ccccn3)c(=O)c2=O)cc1 | 3.42 (≈ 11 µM) | – | –
14 | O=C1CCCc2cc(Nc3c(NCc4ccccn4)c(=O)c3=O)ccc21 | 0.739 (≈ 2.13 µM) | > 64 | half-life at 1 µM [2]: 10.3 min; half-life at 1 µM [3]: 41.9 min; intrinsic clearance [4]: 67.2 µL/min; intrinsic clearance [5]: 16.6 µL/min
15 | O=c1c(NCc2ccccn2)c(Nc2cccc(N3CCSCC3)c2)c1=O | > 32 | – | –
16 | O=c1c(NCc2ccccn2)c(Nc2ccc3sccc3c2)c1=O | > 32 | – | –
17 | O=C1OCC(NCc2cccnc2)=C1c1ccc(N2CCOCC2)cc1 | > 32 | – | –
18 | O=c1c(NCc2ccccn2)c(Nc2ccc(N3CC[S+]([O-])CC3)cc2)c1=O | 15.8 (≈ 39.9 µM) | – | –
19 | O=c1c(NCc2ccccn2)c(Nc2ccc3c(c2)CCC3)c1=O | 0.979 (≈ 3.07 µM) | > 64 | half-life at 1 µM [2]: 11.1 min; half-life at 1 µM [3]: 10.3 min; intrinsic clearance [4]: 62.4 µL/min; intrinsic clearance [5]: 67.1 µL/min; pIC50 [6]: < 4.52
20 | O=C1NC(=O)C(c2ccc(N3CCOCC3)cc2)=C1NCc1ccccn1 | > 32 | – | –
21 | O=c1c(NCc2ccccn2)c(Nc2ccc(N3CCOCC3)cn2)c1=O | > 32 | – | –
22 | O=c1c(NCc2ccccn2)c(Nc2ccc(N3CCOCC3)cc2)c1=O | 3.75 (≈ 10.3 µM) | > 64 | half-life at 1 µM [2]: > 93.2 min; half-life at 1 µM [3]: > 93.2 min; intrinsic clearance [4]: < 7.4 µL/min; intrinsic clearance [5]: < 7.4 µL/min; pIC50 [6]: < 4.52
23 | COc1cc(Nc2c(NCc3ccccn3)c(=O)c2=O)ccc1N1CCSCC1 | > 32 | – | –

Row | Compound | MIC=>90 [1] [µg/mL] | IC50 (Vero) [µg/mL] | also measured
24 | Cc1ccc(CNc2c(Nc3ccc(N4CCSCC4)cc3)c(=O)c2=O)nc1 | > 32 | – | –
25 | O=c1c(NCc2cccnc2)c(Nc2ccc(N3CCSCC3)cc2)c1=O | > 32 | – | –
26 | O=c1c(NCc2ccccn2)c(Nc2ccc3[nH]ccc3c2)c1=O | > 32 | – | –
27 | CO[C@H]1/C=C/O[C@@]2(C)Oc3c(C)c(O)c4c(O)c(c(/C=N/N5CCN(C)CC5)c(O)c4c3C2=O)NC(=O)/C(C)=C\C=C\[C@H](C)[C@H](O)[C@@H](C)[C@@H](O)[C@@H](C)[C@H](OC(C)=O)[C@@H]1C | 0.015 (≈ 0.0182 µM) | – | –
28 | O=c1c(NCc2ccccn2)c(Nc2ccc(N3CCSCC3)c(C(F)(F)F)c2)c1=O | 9.4 (≈ 21 µM) | – | –
29 | O=c1c(NCc2ccccn2)c(Nc2ccc(C(F)(F)F)cc2)c1=O | 14.9 (≈ 42.9 µM) | – | –
30 | O=C1OCC(c2ccc(N3CCOCC3)cc2)=C1NCc1cccnc1 | > 32 | – | –
31 | O=C1CCc2ccc(Nc3c(NCc4ccccn4)c(=O)c3=O)cc21 | 1.83 (≈ 5.5 µM) | > 64 | –
32 | O=C1OCC(NCc2ccccn2)=C1c1ccc(N2CCSCC2)cc1 | > 32 | – | –
33 | O=C1CCc2cc(Nc3c(NCc4ccccn4)c(=O)c3=O)ccc21 | 3.46 (≈ 10.4 µM) | > 64 | –
34 | O=c1c(NCc2ccccn2)c(Nc2ccc(Cl)cc2)c1=O | 7.7 (≈ 24.5 µM) | – | –
35 | CN(C)c1ccc(Nc2c(NCc3ccccn3)c(=O)c2=O)cc1 | 2 (≈ 6.19 µM) | – | –
36 | O=c1c(NCc2ccccn2)c(Nc2ccc(N3CCCCC3)cc2)c1=O | 3.76 (≈ 10.4 µM) | – | –
37 | Cc1cccc(CNc2c(Nc3ccc(N4CCSCC4)cc3)c(=O)c2=O)n1 | 3.65 (≈ 9.24 µM) | – | –
38 | NNC(=O)c1ccncc1 | 0.019 (≈ 0.139 µM) | – | –
39 | O=c1c(NCc2ccccn2)c(-c2ccc(N3CCOCC3)cc2)c1=O | 0.12 (≈ 0.343 µM) | > 64 | half-life at 1 µM [2]: 17.1 min; half-life at 1 µM [3]: 31.7 min; intrinsic clearance [4]: 40.6 µL/min; intrinsic clearance [5]: 21.9 µL/min; pIC50 [6]: < 4.52
40 | O=C1NC(=O)C(c2ccc(N3CCOCC3)cc2)=C1NCc1ccncc1 | > 32 | – | –
41 | O=c1c(NCc2ccccn2)c(Nc2ccc(N3CCOCC3)nc2)c1=O | > 32 | – | –
42 | O=c1c(NCc2ccccn2)c(Nc2ccc3c(c2)OCCO3)c1=O | 1.89 (≈ 5.59 µM) | > 64 | –
43 | Cc1cc(Nc2c(NCc3ccccn3)c(=O)c2=O)ccc1N1CCSCC1 | 0.496 (≈ 1.26 µM) | > 64 | half-life at 1 µM [2]: 5.4 min; half-life at 1 µM [3]: 9 min; intrinsic clearance [4]: 127.8 µL/min; intrinsic clearance [5]: 77 µL/min; pIC50 [6]: < 5.00
44 | N#Cc1cc(Nc2c(NCc3ccccn3)c(=O)c2=O)ccc1N1CCSCC1 | 1.23 (≈ 3.04 µM) | > 64 | –
45 | O=C1OCC(NCc2ccccn2)=C1c1ccc(N2CCOCC2)cc1 | > 32 | – | –
